In series [1] the test system is NCI-H1299. In words: Antiproliferative activity against human H1299 cells assessed as inhibition of cell viability at 1 uM after 72 hrs by CCK-8 assay relative to control. The series is classed as functional. The following applies: NCI-H1299, 72 h. A digest of the protocol:
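Single-concentration viability screen using CCK-8. Cells were seeded at 3000/well and treated for 72 h. A450 read after 1-4 h with reagent. Percent inhibition calculated against untreated control and blank wells as (Ac−As)/(Ac−Ab)×100%.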
Background: Tetrazolium assays rely on reduction of a dye to a coloured formazan, in cell work by metabolically active cells.

Series [2] relates to NCI-H1299. Kind of series: Induction of cell cycle arrest in human H1299 cells assessed as increase in accumulation of cells at G2/M phase at 1 uM after 24 hrs by propidium iodide/RNase staining based flow cytometric analysis (reference value: 19%). It is filed as functional. A digest of the protocol:
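A549 and H1299 plated at 5×10^5 cells/mL in 6-well plates, treated after adherence for 24 h. Washed with PBS, fixed overnight in ice-cold 75% ethanol, stained with propidium iodide plus RNase A for 30 min at 37 °C, analysed by flow cytometry for phase distribution. Means ± SD, three independent experiments.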
In general terms: In flow cytometry, cells or beads pass a laser one at a time.

Series [3] has as its system NCI-H1299. Kind of series: Induction of apoptosis in human H1299 cells assessed as late apoptotic cells at 1 uM after 48 hrs by AnnexinV-FITC/PI staining-based flow cytometric analysis (reference value: 1.77%). The series is classed as functional.
In series [4] the test system is NCI-H1299. In words: Induction of apoptosis in human H1299 cells assessed as early apoptotic cells at 0.5 uM after 48 hrs by AnnexinV-FITC/PI staining-based flow cytometric analysis (reference value: 0.248%). The series is classed as functional.
Series [5] concerns NCI-H1299. Kind of series: Induction of apoptosis in human H1299 cells assessed as increase in Bim level at 0.25 to 1 uM after 24 hrs by Western blot analysis. The series is classed as functional, cell-based. The method, boiled down: (§1)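 A549 or H1299 cells exposed to the indicated concentrations for 24 h. Protein extracts then immunoblotted for apoptosis-pathway proteins (Bcl2, Bim, cleaved caspase 3).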

Series [6] relates to A549. In words: Induction of apoptosis in human A549 cells assessed as increase in cleaved caspase 3 expression at 0.25 to 1 uM after 24 hrs by Western blot analysis. It is filed as functional, cell-based. The method, boiled down: as §1
(In western blotting, separated proteins are transferred to a membrane and probed.)

In series [7] the test system is A549. Kind of series: Down regulation of CDK9 expression in human A549 cells at 0.25 to 1 uM after 24 hrs by Western blot analysis. It is filed as functional, cell-based. A digest of the protocol:
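A549 and H1299 cells treated for 24 h with serial dilutions alongside a DMSO control. Protein extracts resolved and immunoblotted.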

Series [8] relates to NCI-H1299. Kind of series: Downregulation of KLF4 in human H1299 cells at 0.25 to 1 uM by Western blot analysis. The series is classed as functional, cell-based.
Series [9] can be described thus: Toxicity in Balb/c mouse xenografted with human H1299 cells assessed as effect on body weight at 20 to 80 mg/kg, po administered for 21 days and measured daily […]. The series is classed as organism-based. The following applies: in vivo, 504 h.
In series [10] the test system is Tyrosine-protein kinase ABL1 (Homo sapiens), P00519 [Q252H]. Kind of series: Inhibition of recombinant human ABL Q252H mutant (27 to end residues) at 1 uM using EAIYAAPFAKKK as substrate measured after 40 mins in presence of [gamma33P]ATP by scintillation counting method relative to control.
In series [11] the target is 5'-AMP-activated protein kinase catalytic subunit alpha-1 (Homo sapiens) (UniProt Q13131). In words: Inhibition of full length recombinant human AMPK alpha1 at 1 uM using AMARAASAAALARRR as substrate measured after 40 mins in presence of [gamma33P]ATP by scintillation counting method relative to control. The method, boiled down: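 Single-point inhibition at 1 µM was measured in the Eurofins KinaseProfiler panel. Values are the mean of two independent experiments.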
Sequence of 5'-AMP-activated protein kinase catalytic subunit alpha-1 (Homo sapiens) (Q13131 whole entry, looked up): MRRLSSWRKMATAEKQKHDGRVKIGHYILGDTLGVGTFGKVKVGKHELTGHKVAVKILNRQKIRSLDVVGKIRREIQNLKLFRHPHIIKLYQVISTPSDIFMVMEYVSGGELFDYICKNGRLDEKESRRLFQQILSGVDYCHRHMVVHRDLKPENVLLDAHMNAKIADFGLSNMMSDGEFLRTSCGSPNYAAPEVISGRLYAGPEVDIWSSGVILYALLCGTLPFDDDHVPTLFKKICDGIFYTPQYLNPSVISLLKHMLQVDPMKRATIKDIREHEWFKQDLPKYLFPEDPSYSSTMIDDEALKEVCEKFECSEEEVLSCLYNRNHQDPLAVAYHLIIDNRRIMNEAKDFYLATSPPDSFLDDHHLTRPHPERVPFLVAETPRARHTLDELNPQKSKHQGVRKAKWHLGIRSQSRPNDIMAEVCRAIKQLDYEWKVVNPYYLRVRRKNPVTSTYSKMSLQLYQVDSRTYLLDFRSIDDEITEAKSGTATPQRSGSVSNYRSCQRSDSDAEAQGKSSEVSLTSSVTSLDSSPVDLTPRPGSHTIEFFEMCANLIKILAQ

Series [12] has as its system Tyrosine-protein kinase receptor UFO (Homo sapiens), P30530 [Q764R]. Kind of series: Inhibition of recombinant human AXL Q764R mutant (473 to end residues) at 1 uM using KKSRGDYMTMQIG as substrate measured after 40 mins in presence of [gamma33P]ATP by scintillation counting method relative to control.
Series [13] concerns the target Cyclin-dependent kinase 1/cyclin B1 (Homo sapiens) (UniProt P06493+P14635). In words: Inhibition of recombinant full-length human CDK1/cyclinB at 1 uM using Histone H1 as substrate measured after 40 mins in presence of [gamma33P]ATP by scintillation counting method relative to control. It is filed as protein-complex assay.
Series [14] addresses Serine/threonine-protein kinase PAK 1 (Homo sapiens) (UniProt Q13153). Kind of series: Inhibition of recombinant human PAK1 (150 to end residues) at 1 uM using RRRLSFAEPG as substrate measured after 40 mins in presence of [gamma33P]ATP by scintillation counting method relative to control.
The target in series [15] is Serine/threonine-protein kinase 17B (Homo sapiens) (UniProt O94768). In words: Inhibition of recombinant full-length human DRAK2 at 1 uM using KKRPQRRYSNVF as substrate measured after 120 mins in presence of [gamma33P]ATP by scintillation counting method relative to control.
Series [16] addresses Ephrin type-A receptor 7 (Homo sapiens) (UniProt Q15375). In words: Inhibition of recombinant human EphA7 (613 to 909 residues) at 1 uM using KTFCGTPEYLAPEVRREPRILSEEEQEMFRDFDYIADWC as substrate measured after 40 mins in presence of [gamma33P]ATP by scintillation counting method relative to control.
The target in series [17] is Tyrosine-protein kinase FRK (Homo sapiens) (UniProt P42685). Kind of series: Inhibition of human PTK5 (218 to end residues) at 1 uM using GGEEEEYFELVKKKK as substrate measured after 40 mins in presence of [gamma33P]ATP by scintillation counting method relative to control. A digest of the protocol:
(§2)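 Percent inhibition of kinase activity at a single compound concentration, measured by the outsourced Eurofins KinaseProfiler panel. Values are the mean of two independent experiments.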

Series [18] deals with Ribosomal protein S6 kinase alpha-2 (Homo sapiens) (UniProt Q15349). In words: Inhibition of human Rsk2 (2 to end residues) at 1 uM using KKKNRTLSVA as substrate measured after 40 mins in presence of [gamma33P]ATP by scintillation counting method relative to control. A digest of the protocol:
as §2

In series [19] the test system is Serine/threonine-protein kinase Sgk1 (Homo sapiens), O00141 [S422D]. Kind of series: Inhibition of recombinant human SGK S422D mutant (60 to end residues) at 1 uM using GRPRTSSFAEGKK as substrate measured after 40 mins in presence of [gamma33P]ATP by scintillation counting method relative to control.
The target of series [20] is Homeodomain-interacting protein kinase 3 (Homo sapiens) (UniProt Q9H422). Kind of series: Inhibition of recombinant human HIPK3 (161 to 562 residues) at 1 uM using myelin basic protein as substrate measured after 40 mins in presence of [gamma33P]ATP by scintillation counting method relative to control.
Series [21] deals with Tyrosine-protein kinase Srms (Homo sapiens) (UniProt Q9H3Y6). In words: Inhibition of human SRMS at 1 uM by radiometric method relative to control. The method, boiled down: as §2
The target of series [22] is Wee1-like protein kinase (Homo sapiens) (UniProt P30291). In words: Inhibition of recombinant human Wee1 (214 to end residues) at 1 uM using LSNLYHQGKFLQTFCGSPLYRRR as substrate measured after 40 mins in presence of [gamma33P]ATP by scintillation counting method relative to control.
Sequence of Wee1-like protein kinase (Homo sapiens) (P30291 whole entry, looked up): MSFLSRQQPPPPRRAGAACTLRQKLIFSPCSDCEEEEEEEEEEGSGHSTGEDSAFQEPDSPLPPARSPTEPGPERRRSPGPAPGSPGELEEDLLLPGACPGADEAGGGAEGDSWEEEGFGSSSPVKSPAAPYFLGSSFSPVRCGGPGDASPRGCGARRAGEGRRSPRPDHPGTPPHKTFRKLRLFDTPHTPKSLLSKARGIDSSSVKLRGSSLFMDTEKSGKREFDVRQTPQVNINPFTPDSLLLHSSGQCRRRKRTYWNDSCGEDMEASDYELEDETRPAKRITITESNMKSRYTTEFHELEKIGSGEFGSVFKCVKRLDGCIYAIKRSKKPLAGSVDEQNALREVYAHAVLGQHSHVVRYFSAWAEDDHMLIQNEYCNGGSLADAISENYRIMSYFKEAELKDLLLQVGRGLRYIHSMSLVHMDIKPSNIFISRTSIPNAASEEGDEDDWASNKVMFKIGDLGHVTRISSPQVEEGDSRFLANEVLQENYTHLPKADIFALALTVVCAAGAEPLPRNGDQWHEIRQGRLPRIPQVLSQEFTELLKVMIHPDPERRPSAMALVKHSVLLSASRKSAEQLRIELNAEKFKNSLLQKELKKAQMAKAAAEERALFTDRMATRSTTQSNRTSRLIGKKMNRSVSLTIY
In series [23] the target is Cyclin-dependent kinase 9 (Homo sapiens) (UniProt P50750). The following applies: 0.25 to 1 uM.

Calls of active or inactive are those of the source. The calls are words filed in the database; no cut-off is given here.

One may read the inhibition as the drop in the measured response relative to a control, in per cent.

Sequence of Ribosomal protein S6 kinase alpha-2 (Homo sapiens) (Q15349 whole entry): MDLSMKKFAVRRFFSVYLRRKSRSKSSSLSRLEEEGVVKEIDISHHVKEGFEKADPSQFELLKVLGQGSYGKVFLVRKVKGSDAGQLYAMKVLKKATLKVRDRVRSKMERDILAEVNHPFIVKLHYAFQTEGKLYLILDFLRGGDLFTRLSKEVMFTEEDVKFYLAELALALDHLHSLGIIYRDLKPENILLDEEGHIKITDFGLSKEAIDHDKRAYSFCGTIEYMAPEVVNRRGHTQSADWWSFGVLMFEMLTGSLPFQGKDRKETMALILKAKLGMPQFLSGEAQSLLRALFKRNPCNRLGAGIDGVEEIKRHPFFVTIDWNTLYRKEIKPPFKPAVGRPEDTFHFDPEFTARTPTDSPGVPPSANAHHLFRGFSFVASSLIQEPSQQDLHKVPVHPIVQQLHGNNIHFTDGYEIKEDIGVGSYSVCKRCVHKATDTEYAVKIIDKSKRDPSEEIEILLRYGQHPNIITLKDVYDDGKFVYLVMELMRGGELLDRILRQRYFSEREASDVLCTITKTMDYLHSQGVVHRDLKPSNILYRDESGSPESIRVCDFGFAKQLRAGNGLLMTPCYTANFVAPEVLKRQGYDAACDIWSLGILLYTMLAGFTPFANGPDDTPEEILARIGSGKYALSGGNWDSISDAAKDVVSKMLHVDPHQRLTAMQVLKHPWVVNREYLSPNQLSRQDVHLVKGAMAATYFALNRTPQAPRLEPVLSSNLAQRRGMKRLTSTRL
Sequence of Tyrosine-protein kinase FRK (Homo sapiens) (P42685 whole entry): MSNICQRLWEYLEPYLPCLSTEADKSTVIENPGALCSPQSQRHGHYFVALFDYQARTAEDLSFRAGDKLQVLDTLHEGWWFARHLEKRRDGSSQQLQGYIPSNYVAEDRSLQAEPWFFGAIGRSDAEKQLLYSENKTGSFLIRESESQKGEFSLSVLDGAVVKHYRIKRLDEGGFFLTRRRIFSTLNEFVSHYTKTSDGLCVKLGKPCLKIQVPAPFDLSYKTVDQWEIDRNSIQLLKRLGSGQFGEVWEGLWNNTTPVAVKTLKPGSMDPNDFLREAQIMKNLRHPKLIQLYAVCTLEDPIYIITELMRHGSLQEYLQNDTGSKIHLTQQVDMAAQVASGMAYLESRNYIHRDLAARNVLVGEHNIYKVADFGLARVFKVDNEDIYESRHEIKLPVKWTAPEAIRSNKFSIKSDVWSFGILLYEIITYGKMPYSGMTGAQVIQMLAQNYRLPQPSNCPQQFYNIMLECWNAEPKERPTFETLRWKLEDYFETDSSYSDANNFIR
Sequence of Ephrin type-A receptor 7 (Homo sapiens) (Q15375 28-998 limits assumed): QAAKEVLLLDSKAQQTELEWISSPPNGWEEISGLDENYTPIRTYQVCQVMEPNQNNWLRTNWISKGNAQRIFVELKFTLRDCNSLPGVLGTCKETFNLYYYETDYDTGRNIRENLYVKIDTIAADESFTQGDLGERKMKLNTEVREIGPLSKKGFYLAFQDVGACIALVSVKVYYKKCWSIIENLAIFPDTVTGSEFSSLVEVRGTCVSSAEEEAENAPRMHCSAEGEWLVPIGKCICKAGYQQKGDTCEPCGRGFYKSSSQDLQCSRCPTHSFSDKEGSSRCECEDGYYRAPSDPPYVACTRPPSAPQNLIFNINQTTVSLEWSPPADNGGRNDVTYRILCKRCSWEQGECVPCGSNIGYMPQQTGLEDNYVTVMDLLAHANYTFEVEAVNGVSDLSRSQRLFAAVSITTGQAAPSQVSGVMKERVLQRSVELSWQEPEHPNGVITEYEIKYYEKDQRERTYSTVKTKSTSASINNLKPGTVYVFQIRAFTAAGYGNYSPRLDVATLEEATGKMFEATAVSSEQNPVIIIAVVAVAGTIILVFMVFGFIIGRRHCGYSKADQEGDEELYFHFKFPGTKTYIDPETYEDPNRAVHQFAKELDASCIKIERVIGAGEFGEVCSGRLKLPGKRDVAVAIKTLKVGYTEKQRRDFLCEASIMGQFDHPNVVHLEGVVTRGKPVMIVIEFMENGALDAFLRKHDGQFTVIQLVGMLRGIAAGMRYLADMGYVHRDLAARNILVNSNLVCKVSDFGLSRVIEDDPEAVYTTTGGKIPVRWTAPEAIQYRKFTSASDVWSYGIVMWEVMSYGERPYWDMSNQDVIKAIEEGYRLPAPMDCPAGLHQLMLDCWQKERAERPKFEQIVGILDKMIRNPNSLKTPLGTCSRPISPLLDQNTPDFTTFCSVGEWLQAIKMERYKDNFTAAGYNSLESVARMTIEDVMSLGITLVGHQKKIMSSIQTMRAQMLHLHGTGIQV
Sequence of Serine/threonine-protein kinase PAK 1 (Homo sapiens) (Q13153 whole entry): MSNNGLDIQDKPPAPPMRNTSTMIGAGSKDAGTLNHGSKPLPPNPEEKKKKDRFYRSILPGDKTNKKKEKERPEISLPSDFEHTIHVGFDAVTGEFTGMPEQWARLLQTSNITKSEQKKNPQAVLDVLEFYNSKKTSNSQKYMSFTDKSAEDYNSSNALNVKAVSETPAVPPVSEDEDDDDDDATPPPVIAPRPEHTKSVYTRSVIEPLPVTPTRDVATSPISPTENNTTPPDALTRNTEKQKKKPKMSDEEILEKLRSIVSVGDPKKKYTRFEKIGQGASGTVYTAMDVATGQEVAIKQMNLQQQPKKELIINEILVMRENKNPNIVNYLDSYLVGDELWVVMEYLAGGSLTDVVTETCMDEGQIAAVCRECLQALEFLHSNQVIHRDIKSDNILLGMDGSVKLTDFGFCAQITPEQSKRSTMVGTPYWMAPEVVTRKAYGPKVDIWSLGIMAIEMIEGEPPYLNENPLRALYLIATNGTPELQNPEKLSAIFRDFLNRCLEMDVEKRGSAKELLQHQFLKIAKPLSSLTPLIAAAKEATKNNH
Sequence of Tyrosine-protein kinase receptor UFO (Homo sapiens), P30530 [Q764R] (P30530 whole entry Q764R): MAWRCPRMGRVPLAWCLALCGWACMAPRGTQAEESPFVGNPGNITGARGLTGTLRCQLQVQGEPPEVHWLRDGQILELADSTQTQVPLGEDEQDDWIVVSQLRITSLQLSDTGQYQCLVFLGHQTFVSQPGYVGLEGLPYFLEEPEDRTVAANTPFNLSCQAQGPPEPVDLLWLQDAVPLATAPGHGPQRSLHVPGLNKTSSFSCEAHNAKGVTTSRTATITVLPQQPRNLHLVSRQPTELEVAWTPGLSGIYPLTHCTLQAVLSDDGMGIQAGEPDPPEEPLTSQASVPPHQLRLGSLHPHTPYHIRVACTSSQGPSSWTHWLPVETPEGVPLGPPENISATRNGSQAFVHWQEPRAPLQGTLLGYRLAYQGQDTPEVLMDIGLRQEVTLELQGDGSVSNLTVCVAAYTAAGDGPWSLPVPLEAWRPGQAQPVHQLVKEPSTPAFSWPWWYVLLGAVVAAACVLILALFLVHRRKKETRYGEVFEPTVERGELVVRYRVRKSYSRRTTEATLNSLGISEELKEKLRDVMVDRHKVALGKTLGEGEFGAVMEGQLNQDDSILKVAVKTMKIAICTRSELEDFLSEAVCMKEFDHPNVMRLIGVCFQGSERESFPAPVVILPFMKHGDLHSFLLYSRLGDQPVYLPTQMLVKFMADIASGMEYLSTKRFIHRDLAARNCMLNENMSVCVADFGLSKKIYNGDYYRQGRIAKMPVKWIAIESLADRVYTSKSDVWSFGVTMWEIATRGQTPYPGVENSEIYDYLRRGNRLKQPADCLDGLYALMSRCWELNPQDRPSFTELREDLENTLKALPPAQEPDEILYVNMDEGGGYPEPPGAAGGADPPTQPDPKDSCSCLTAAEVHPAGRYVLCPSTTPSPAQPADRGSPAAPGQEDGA

In the case of `CN(C)C(=O)c1cc2cnc(Nc3ccc(NC(=O)CCCCCCCN=C=S)cc3)nc2n1C1CCCC1`, in the series on NCI-H1299 [1], the inhibition at 1 µM stood at 87.4%. In addition, the Activity in the series with NCI-H1299 [2] was 34.4%; in the series with NCI-H1299 [3], 4.51%; in the series on NCI-H1299 [4] it was 0.758%; in series [9], “Non-Toxic”. The outcome with NCI-H1299 [5], in the series with A549 [6] and in the series on NCI-H1299 [8] was Active. The result in the series with A549 [7] was inactive. Moreover, the inhibition in series [10] was 48%; in series [11], 11%; in series [12], 71%; in [13] it was 58%; in series [14], -5%; in series [15], -8%. For the same compound, the inhibition is 6% in series [16]; 15% in series [17]; 19% in series [18]; 24% in [19]; 26% in [20]; 34% in series [21]. Also, the inhibition in series [22] is 8%. In series [23], the inhibition entry is “Active”.

These data come from ChEMBL document CHEMBL4376814, “Novel cyclin-dependent kinase 9 (CDK9) inhibitor with suppression of cancer stemness activity against non-small-cell lung cancer” (Eur J Med Chem, 2019).
